From ChEMBL document CHEMBL1671716, “Antimicrobial susceptibility patterns for recent clinical isolates of anaerobic bacteria in South Korea” (2010)
Values after ≈ are worked out from the molar mass of the structure shown.

Tests used:
[1] = test system: Bacteroides thetaiotaomicron; assay: Antimicrobial activity against Bacteroides thetaiotaomicron after 48 hrs by agar dilution method; assay type: functional
Procedure, shortened: (§1)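 MICs on clinical anaerobe isolates by the CLSI agar dilution method. Inoculum of 10^5 CFU applied with a Steers replicator. Plates incubated 48 h at 37°C in an anaerobic chamber.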

[2] = test system: Prevotella buccae; assay: Antimicrobial activity against Prevotella buccae after 48 hrs by agar dilution method; assay type: functional; conditions: Segatella buccae
Procedure, shortened: (§2)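 CLSI agar dilution (M11-A7); inoculum 10^5 CFU applied by replicator; plates incubated anaerobically 48 h at 37°C. For piperacillin-tazobactam, tazobactam held constant at 4 μg/ml.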

[3] = test system: Phocaeicola vulgatus; assay: Antimicrobial activity against Bacteroides vulgatus after 48 hrs by agar dilution method; assay type: functional; procedure, shortened: as §1
[4] = test system: Parvimonas micra; assay: Antimicrobial activity against Peptostreptococcus micros after 48 hrs by agar dilution method; assay type: functional; procedure, shortened: as §2
[5] = test system: Parabacteroides distasonis; assay: Antimicrobial activity against Bacteroides distasonis assessed as percent susceptible isolates after 48 hrs by agar dilution method; assay type: functional
[6] = test system: Actinomyces naeslundii; assay: Antimicrobial activity against Actinomyces naeslundii assessed as percent resistant isolates after 48 hrs by agar dilution method; assay type: functional
Procedure, shortened: (§3)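 CLSI agar dilution on recent Korean clinical anaerobe isolates. Inoculum 10^5 CFU per spot by replicator. Plates incubated in an anaerobic chamber at 37°C for 48 h. For piperacillin plus tazobactam, tazobactam was held constant at 4 μg/ml. Resistance and susceptibility rates derived from MICs.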

[7] = test system: Bacteroides thetaiotaomicron; assay: Antimicrobial activity against Bacteroides thetaiotaomicron assessed as percent resistant isolates after 48 hrs by agar dilution method; assay type: functional; procedure, shortened: as §3
[8] = test system: Schaalia meyeri; assay: Antimicrobial activity against Actinomyces meyeri assessed as percent susceptible isolates after 48 hrs by agar dilution method; assay type: functional
[9] = test system: Clostridium perfringens; assay: Antimicrobial activity against Clostridium perfringens after 48 hrs by agar dilution method; assay type: functional
[10] = test system: Prevotella intermedia; assay: Antimicrobial activity against Prevotella intermedia assessed as percent susceptible isolates after 48 hrs by agar dilution method; assay type: functional; procedure, shortened: as §2
[11] = test system: Parabacteroides distasonis; assay: Antimicrobial activity against Bacteroides distasonis assessed as percent resistant isolates after 48 hrs by agar dilution method; assay type: functional; procedure, shortened: as §3
[12] = test system: Fusobacterium varium; assay: Antimicrobial activity against Fusobacterium varium after 48 hrs by agar dilution method; assay type: functional; procedure, shortened: as §2
[13] = test system: Prevotella bivia; assay: Antimicrobial activity against Prevotella bivia after 48 hrs by agar dilution method; assay type: functional; procedure, shortened: as §2
[14] = test system: Actinomyces israelii; assay: Antimicrobial activity against Actinomyces israelii assessed as percent resistant isolates after 48 hrs by agar dilution method; assay type: functional; procedure, shortened: as §3
[15] = test system: Bifidobacterium adolescentis; assay: Antimicrobial activity against Bifidobacterium adolescentis assessed as percent susceptible isolates after 48 hrs by agar dilution method; assay type: functional
[16] = test system: Hoylesella oralis; assay: Antimicrobial activity against Prevotella oralis after 48 hrs by agar dilution method; assay type: functional; procedure, shortened: as §2
[17] = test system: Prevotella buccae; assay: Antimicrobial activity against Prevotella buccae assessed as percent resistant isolates after 48 hrs by agar dilution method; assay type: functional, Segatella buccae; procedure, shortened: as §3
[18] = test system: Bacteroides thetaiotaomicron; assay: Antimicrobial activity against Bacteroides thetaiotaomicron assessed as percent susceptible isolates after 48 hrs by agar dilution method; assay type: functional
[19] = test system: Eggerthella lenta; assay: Antimicrobial activity against Eubacterium lentum after 48 hrs by agar dilution method; assay type: functional; procedure, shortened: as §2
[20] = test system: Bacteroides caccae; assay: Antimicrobial activity against Bacteroides caccae after 48 hrs by agar dilution method; assay type: functional; procedure, shortened: as §1
[21] = test system: Actinomyces naeslundii; assay: Antimicrobial activity against Actinomyces naeslundii assessed as percent susceptible isolates after 48 hrs by agar dilution method; assay type: functional
[22] = test system: Schaalia odontolytica; assay: Antimicrobial activity against Actinomyces odontolyticus after 48 hrs by agar dilution method; assay type: functional; procedure, shortened: as §1
[23] = test system: Peptoniphilus asaccharolyticus; assay: Antimicrobial activity against Peptoniphilus asaccharolyticus after 48 hrs by agar dilution method; assay type: functional; procedure, shortened: as §2
[24] = test system: Bifidobacterium sp.; assay: Antimicrobial activity against Bifidobacterium sp. assessed as percent susceptible isolates after 48 hrs by agar dilution method; assay type: functional; procedure, shortened: as §2
[25] = test system: Prevotella intermedia; assay: Antimicrobial activity against Prevotella intermedia assessed as percent resistant isolates after 48 hrs by agar dilution method; assay type: functional; procedure, shortened: as §3
[26] = test system: Hoylesella oralis; assay: Antimicrobial activity against Prevotella oralis assessed as percent resistant isolates after 48 hrs by agar dilution method; assay type: functional; procedure, shortened: as §3
[27] = test system: Prevotella bivia; assay: Antimicrobial activity against Prevotella bivia assessed as percent susceptible isolates after 48 hrs by agar dilution method; assay type: functional; procedure, shortened: as §2
[28] = test system: Finegoldia magna; assay: Antimicrobial activity against Finegoldia magna assessed as percent susceptible isolates after 48 hrs by agar dilution method; assay type: functional; procedure, shortened: as §2
[29] = test system: Schaalia meyeri; assay: Antimicrobial activity against Actinomyces meyeri assessed as percent resistant isolates after 48 hrs by agar dilution method; assay type: functional; procedure, shortened: as §3

CO[C@@]1(NC(=O)C2SC(=C(C(N)=O)C(=O)O)S2)C(=O)N2C(C(=O)O)=C(CSc3nnnn3C)CS[C@@H]21 (stereo not given in full) [CEFOTETAN]
MIC50 [1]: > 128 µg/mL | MIC90 [1]: > 128 µg/mL | MIC50 [2]: 4 µg/mL (≈ 6.95 µM) | MIC90 [2]: 64 µg/mL (≈ 111 µM) | MIC50 [3]: > 128 µg/mL | MIC90 [3]: > 128 µg/mL | MIC50 [4]: 4 µg/mL (≈ 6.95 µM) | MIC90 [4]: 64 µg/mL (≈ 111 µM) | Activity [5]: 89% | Activity [6]: 15% | Activity [7]: 86% | Activity [8]: 85% | MIC50 [9]: 0.25 µg/mL (≈ 0.434 µM) | MIC90 [9]: 1 µg/mL (≈ 1.74 µM) | Activity [10]: 100% | Activity [11]: 86% | MIC [12]: 0.06 µg/mL (≈ 0.104 µM) | MIC50 [13]: 4 µg/mL (≈ 6.95 µM) | MIC90 [13]: 64 µg/mL (≈ 111 µM) | Activity [14]: 15% | Activity [15]: 85% | MIC50 [16]: 4 µg/mL (≈ 6.95 µM) | MIC90 [16]: 64 µg/mL (≈ 111 µM) | Activity [17]: 17% | Activity [18]: 89% | MIC50 [19]: 4 µg/mL (≈ 6.95 µM) | MIC90 [19]: 64 µg/mL (≈ 111 µM) | MIC50 [20]: > 128 µg/mL | MIC90 [20]: > 128 µg/mL | Activity [21]: 85% | MIC50 [22]: 4 µg/mL (≈ 6.95 µM) | MIC90 [22]: 64 µg/mL (≈ 111 µM) | MIC50 [23]: 0.25 µg/mL (≈ 0.434 µM) | MIC90 [23]: 1 µg/mL (≈ 1.74 µM) | Activity [24]: 85% | Activity [25]: 0% | Activity [26]: 17% | Activity [27]: 72% | Activity [28]: 100% | Activity [29]: 15%
